SMILES strings stand for the structures.

Series [1] concerns erythrocytes. As to conditions: raised from 1 %, previous work, ref 8f; cited from earlier work.
Series [2] has as its system PC3 cells. Nature of the series: Endogenous PS exposure, Annexin V-FITC flow cytometry. Format: cell-based. As to conditions: scramblase 100 μM, 37°C, 2 hours, background value 2 %. The gist of the method:
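PC3 cells were grown in Ham's F-12K with 10% FBS at 37°C, 5% CO2. At 90% confluency they were PBS-washed, trypsinised and resuspended in TES buffer at 1 × 10^5 cells/mL. Test compound (100 μM, from DMSO stock) was added for 2 h at 37°C. Cells were then stained in binding buffer with Annexin V-FITC plus 7AAD (500 ng/mL) for 15 min at 37°C. Flow cytometry excluded 7AAD-positive cells. Three independent experiments were run.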
(In flow cytometry, cells or beads pass a laser one at a time.)

Series [3] relates to Jurkat, PC3 and LNCaP cells. Nature of the series: MTT assay, statements over all three cell lines. Type of series: cell-based. (Tetrazolium dyes change colour on reduction, which living cells bring about.)
The test system of series [4] is LNCaP cells. Description: MTT assay, LNCaP cells. Type of series: cell-based. As to conditions: 24 h, ±10 μM.

With `Cc1ccc(S(=O)(=O)NCCN(CCNC(=O)Nc2ccc([N+](=O)[O-])cc2)CCNS(=O)(=O)c2ccc(C)cc2)cc1` [scramblase 2], the “fraction of Annexin-stained cells, erythrocytes” value in series [1] is recorded as 34%. In series [2], the “fraction of Annexin-stained cells” value is less than 5%.
Take `Cc1ccc(S(=O)(=O)NCCN(CCNCc2ccccc2)CCNS(=O)(=O)c2ccc(C)cc2)cc1` [scramblase 16]: the “LD50 (effect on mitochondrial reductase activity)” value in series [3] was more than 15 µM. For the same compound, in series [4], the “LD50, LNCaP cells” value worked out at 40 µM.
Turning to `Cc1ccc(S(=O)(=O)NCCN(CCNC(=O)[C@H](N)Cc2ccccc2)CCNS(=O)(=O)c2ccc(C)cc2)cc1.Cl` [scramblase 15], the “LD50 (effect on mitochondrial reductase activity)” value in series [3] was more than 15 µM. In addition, the “LD50, LNCaP cells” value in series [4] turned out to be 40 µM.
For the compound `Cc1ccc(S(=O)(=O)NCCN(CCNC(=O)Nc2ccc(C(C)C)cc2)CCNS(=O)(=O)c2ccc(C)cc2)cc1` [scramblase 9], the “fraction of Annexin-stained cells” value in series [2] is reported as less than 5%.
Take `Cc1ccc(S(=O)(=O)NCCN(CCNC(=S)Nc2ccc(Cl)cc2)CCNS(=O)(=O)c2ccc(C)cc2)cc1` [scramblase 14]: the “LD50 (effect on mitochondrial reductase activity)” value in series [3] was more than 15 µM. Also, in series [4], the “LD50, LNCaP cells” value amounted to 15 µM.
For the compound `Cc1ccc(S(=O)(=O)NCCN(CCNC(=O)Nc2ccc(C(F)(F)F)cc2)CCNS(=O)(=O)c2ccc(C)cc2)cc1` [scramblase 5], the “fraction of Annexin-stained cells” value in series [2] amounted to 10%.
